Assay results gathered from unrelated publications.
Lines come from different studies, so protocols differ.
Target: Myosin-IIIb (MYO3B, Homo sapiens, UniProt Q8WXR4)
Residues used in one study (Q8WXR4 1-1341): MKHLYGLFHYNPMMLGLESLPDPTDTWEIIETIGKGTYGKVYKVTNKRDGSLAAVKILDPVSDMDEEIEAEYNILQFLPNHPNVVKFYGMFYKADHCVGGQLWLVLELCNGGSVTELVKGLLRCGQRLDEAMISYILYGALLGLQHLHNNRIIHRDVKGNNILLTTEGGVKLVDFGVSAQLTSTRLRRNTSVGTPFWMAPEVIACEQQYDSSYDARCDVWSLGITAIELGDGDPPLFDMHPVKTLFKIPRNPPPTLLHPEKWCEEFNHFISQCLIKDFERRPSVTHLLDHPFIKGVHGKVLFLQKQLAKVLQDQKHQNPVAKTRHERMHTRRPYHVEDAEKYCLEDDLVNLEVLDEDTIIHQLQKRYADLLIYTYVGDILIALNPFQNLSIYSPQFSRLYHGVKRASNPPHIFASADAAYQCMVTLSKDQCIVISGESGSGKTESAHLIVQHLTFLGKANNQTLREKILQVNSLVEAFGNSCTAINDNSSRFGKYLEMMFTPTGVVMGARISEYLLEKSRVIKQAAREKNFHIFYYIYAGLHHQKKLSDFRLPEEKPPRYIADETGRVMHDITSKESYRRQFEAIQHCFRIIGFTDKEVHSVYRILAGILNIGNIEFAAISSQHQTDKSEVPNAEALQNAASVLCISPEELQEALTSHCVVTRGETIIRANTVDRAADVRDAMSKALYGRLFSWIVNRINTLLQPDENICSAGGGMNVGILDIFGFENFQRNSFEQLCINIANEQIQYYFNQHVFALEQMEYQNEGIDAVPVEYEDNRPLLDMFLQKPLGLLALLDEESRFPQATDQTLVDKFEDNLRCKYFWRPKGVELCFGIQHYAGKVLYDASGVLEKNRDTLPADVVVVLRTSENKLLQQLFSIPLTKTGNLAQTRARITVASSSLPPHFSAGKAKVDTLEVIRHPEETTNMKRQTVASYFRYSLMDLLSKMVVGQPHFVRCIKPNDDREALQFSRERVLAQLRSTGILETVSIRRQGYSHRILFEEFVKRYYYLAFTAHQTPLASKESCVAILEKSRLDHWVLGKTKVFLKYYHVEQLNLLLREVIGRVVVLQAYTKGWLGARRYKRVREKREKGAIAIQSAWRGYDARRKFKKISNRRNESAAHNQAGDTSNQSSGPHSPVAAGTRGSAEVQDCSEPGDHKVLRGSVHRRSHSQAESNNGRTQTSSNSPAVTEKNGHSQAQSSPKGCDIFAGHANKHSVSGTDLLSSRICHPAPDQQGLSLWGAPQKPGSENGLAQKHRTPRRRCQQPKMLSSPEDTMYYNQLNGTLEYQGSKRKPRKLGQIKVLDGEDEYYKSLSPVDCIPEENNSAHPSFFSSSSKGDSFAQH

SMILES | test | setting | quantity | result
Nc1ncnc2occ(-c3ccc(NC(=O)Nc4cc(C(F)(F)F)ccc4F)cc3)c12 | cell-free assay | 20 µM | remaining signal | 25%
O=C(O)c1ccc2c3c1cccc3c(=O)n1c3ccccc3nc21 | enzyme activity, inhibitor | 0.5 µM | remaining activity | 96.7%
O=C(Nc1cnn(-c2csc(C(=O)NC3COC3)c2)c1)Nc1ccccc1Cl | enzyme activity, inhibitor | 5 µM | remaining activity | 128%
CCN(CC)CCNC(=O)c1c(C)[nH]c(/C=C2\C(=O)Nc3ccc(Cl)cc32)c1C | enzyme activity, inhibitor | 0.5 µM | remaining activity | 41.3%
Cc1sc(C(=O)NC2COC2)cc1-n1cc(NC(=O)Nc2c(F)cccc2Cl)cn1 | enzyme activity, inhibitor | 10 µM | remaining activity | 73.5%
COc1cc(Cl)c(C(=O)N[C@@H](CN[C@H]2CC[C@@H](N)CC2)Cc2ccc(C#N)cc2)cc1-c1ccc(CN[C@H](C)c2ccc(C)cc2)o1 | enzyme activity, inhibitor | 1 µM | remaining activity | 116%
C[S+]([O-])c1ccc(-c2nc(-c3ccncc3)c(-c3ccc(F)cc3)[nH]2)cc1 (centres unmarked) | cell-free assay | 0.5 µM | remaining signal | 104%
CN1CCN(C(=O)c2ccc3cc(CCNc4ccnc5ccc(C#N)cc45)ccc3c2)CC1 | binding, competition with immobilised ligand | 2 µM | inhibition | > 35%
Cn1nc(C(=O)NCc2ccc(C(=O)O)cc2)cc1-c1ccc2[nH]ccc2c1 | binding, competition with immobilised ligand | 0.1 µM | remaining binding | 100%
Cc1ccc(C(=O)Nc2ccc(CN3CCN(C)CC3)c(C(F)(F)F)c2)cc1C#Cc1cnc2cccnn12 | enzyme activity | 23.5 nM | remaining activity | 79%
CCC(=N\O)/C(C)=C/c1ccc(F)cc1 | binding, competition with immobilised ligand | 1 µM | remaining binding | 100%
CC(C)(O)[C@H]1CC[C@H](Nc2ccc3ncc(-c4cccc(C(F)(F)F)c4)n3n2)CC1 | enzyme activity, inhibitor | 1 µM | remaining activity | 85.1%
CSc1cccnc1N1CCN(Cc2nc3ccccc3[nH]2)CC1 | binding, competition with immobilised ligand | 1 µM | remaining binding | 100%
CN1CC(Oc2cnc(C#N)cc2-c2ccn3nc(NC(=O)C4CC4)cc3c2)C1 | enzyme activity, inhibitor | 1 µM | inhibition | -2%
